# Data published in paper PMC6980386 (Traffic (Copenhagen, Denmark), 2019).
# Assays:
# huCD4_1–32-YFP A17V = huCD4_1–32-YFP A17V (Homo sapiens, UniProt P01730, A17V); assay: CADA inhibition of huCD4_1–32-YFP secretion; assay type: cell-based
# Summary of the method: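 HEK293T cells were lipofected with human CD4 residues 1–32 fused to the N-terminus of YFP (secreted, no membrane anchor). Test compound was added 6 h post-transfection as 1:5 serial dilutions (50–0.016 μM) for 48 h. Supernatant was captured on GFP-Trap magnetic beads for 1 h, washed in PBS, and YFP was read by flow cytometry. IC50 is 50% of the untreated control, from four-parameter fits of ≥3 replicate experiments. FC is mutant/WT mean IC50.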
# FL huCD4 A21V = FL huCD4 A21V (Homo sapiens, UniProt P01730, A21V); assay: CADA down-modulation of cellular huCD4; assay type: cell-based
# Summary of the method: (§1)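 HEK293T cells, seeded overnight in DMEM with 10% serum, 1 mM sodium pyruvate and 0.075% NaHCO₃, were lipofected with full-length human CD4 (WT or mutant). Test compound in DMSO was added 6 h post-transfection as 1:5 serial dilutions (50–0.016 μM) for 48 h. Surface CD4 was stained with FITC/APC anti-CD4 (SK3) and read by flow cytometry. IC50 is 50% of the untreated signal, from four-parameter fits of ≥3 replicate experiments. FC is mutant/WT mean IC50.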
# truncated huCD4 D1D2 WT = truncated huCD4 D1D2 WT (Homo sapiens, UniProt P01730); assay: Cell-free in vitro translation and translocation; assay type: biochemical
# Summary of the method: (§2)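 Truncated huCD4 D1D2 (lacking glycosylation sites and membrane anchor) was made by PCR and transcribed with T7. Proteinase K protection ran 30 min on ice and was quenched with PMSF. Products were separated by SDS-PAGE and imaged by phosphor imaging. The SP-cleaved band was normalised to the matching control. Data are from 2–5 independent experiments, compared with WT by Welch t test.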
# FL huCD4 L12A = FL huCD4 L12A (Homo sapiens, UniProt P01730, L12A); assay: CADA down-modulation of cellular huCD4; assay type: cell-based
# Summary of the method: as §1
# FL huCD4 Q15A = FL huCD4 Q15A (Homo sapiens, UniProt P01730, Q15A); assay: CADA down-modulation of cellular huCD4; assay type: cell-based
# Summary of the method: as §1
# [1] = target: truncated huCD4 D1D2 Q15A (Homo sapiens, UniProt P01730, Q15A); assay: Cell-free in vitro translation and translocation; assay type: biochemical
# Summary of the method: as §2
# huCD4_1–32-YFP Q24A = huCD4_1–32-YFP Q24A (Homo sapiens, UniProt P01730, Q24A); assay: CADA inhibition of huCD4_1–32-YFP secretion; assay type: cell-based
# Summary of the method: (§3)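 HEK293T cells were grown in DMEM with 10% FBS and 10 mM HEPES, seeded and left to adhere overnight, then transiently transfected with plasmid by Lipofectamine. Test compound was added 6 h after transfection as a 1:5 serial dilution (50 to 0.016 μM) for 48 h. Secreted YFP in the supernatant was captured on GFP-Trap magnetic beads for 1 h, washed with PBS and measured by flow cytometry. IC50 is the concentration that halves the signal relative to the untreated control, taken from a four-parameter fit of at least three replicate experiments. FC is the mutant mean IC50 divided by the WT mean IC50.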
# FL huCD4 V29A = FL huCD4 V29A (Homo sapiens, UniProt P01730, V29A); assay: CADA down-modulation of cellular huCD4; assay type: cell-based
# Summary of the method: as §1
# FL huCD4 G4A = FL huCD4 G4A (Homo sapiens, UniProt P01730, G4A); assay: CADA down-modulation of cellular huCD4; assay type: cell-based
# Summary of the method: as §1
# FL huCD4 L14A = FL huCD4 L14A (Homo sapiens, UniProt P01730, L14A); assay: CADA down-modulation of cellular huCD4; assay type: cell-based
# Summary of the method: as §1
# sortilin = settings: second substrate, proteomic study; cited from earlier work
# FL huCD4 G25A = FL huCD4 G25A (Homo sapiens, UniProt P01730, G25A); assay: CADA down-modulation of cellular huCD4; assay type: cell-based
# Summary of the method: as §1
# FL huCD4 R8E = FL huCD4 R8E (Homo sapiens, UniProt P01730, R8E); assay: CADA down-modulation of cellular huCD4; assay type: cell-based; settings: HEK293T, 48h
# Summary of the method: as §1
# [2] = target: truncated huCD4 D1D2 P20A (Homo sapiens, UniProt P01730, P20A); assay: Cell-free in vitro translation and translocation; assay type: biochemical
# Summary of the method: as §2
# FL huCD4 P20L = FL huCD4 P20L (Homo sapiens, UniProt P01730, P20L); assay: CADA down-modulation of cellular huCD4; assay type: cell-based; settings: HEK293T, 48h
# Summary of the method: as §1
# FL huCD4 V13L;A17L = FL huCD4 V13L;A17L (Homo sapiens, UniProt P01730, A17L/V13L); assay: CADA down-modulation of cellular huCD4; assay type: cell-based; settings: HEK293T, 48h
# Summary of the method: as §1
# FL huCD4 V13A = FL huCD4 V13A (Homo sapiens, UniProt P01730, V13A); assay: CADA down-modulation of cellular huCD4; assay type: cell-based
# Summary of the method: as §1
# FL huCD4 P6A = FL huCD4 P6A (Homo sapiens, UniProt P01730, P6A); assay: CADA down-modulation of cellular huCD4; assay type: cell-based
# Summary of the method: as §1
# huCD4_1–32-YFP L18A = huCD4_1–32-YFP L18A (Homo sapiens, UniProt P01730, L18A); assay: CADA inhibition of huCD4_1–32-YFP secretion; assay type: cell-based
# Summary of the method: as §3
# bovine pre-prolactin = settings: cited from earlier work
# FL huCD4 L10A;L18A = FL huCD4 L10A;L18A (Homo sapiens, UniProt P01730, L10A/L18A); assay: CADA down-modulation of cellular huCD4; assay type: cell-based; settings: compared with single Leu-to-Ala mutants
# Summary of the method: as §1
# FL huCD4 L16A = FL huCD4 L16A (Homo sapiens, UniProt P01730, L16A); assay: CADA down-modulation of cellular huCD4; assay type: cell-based
# Summary of the method: as §1
# huCD4_1–32-YFP L10A = huCD4_1–32-YFP L10A (Homo sapiens, UniProt P01730, L10A); assay: CADA inhibition of huCD4_1–32-YFP secretion; assay type: cell-based
# Summary of the method: as §3
# [3] = + less, − more sensitive to CADA
# [4] = read-out: Secreted YFP IC50 (μM) Mean, HEK293T, CADA 48h
# [5] = read-out: Cellular huCD4 IC50 (μM) Mean, HEK293T, CADA 48h
structure (smiles),measurement,setting,value
"C=C1CN(S(=O)(=O)c2ccc(C)cc2)CCCN(Cc2ccccc2)CCCN(S(=O)(=O)c2ccc(C)cc2)C1 [CADA, Cyclotriazadisulfonamide]",Secreted YFP FC (fold change of mean IC50 relative to WT),huCD4_1–32-YFP A17V; [3],>+39
same,IC50,huCD4_1–32-YFP A17V; [4],> 50 µM
same,Cellular huCD4 FC (fold change of mean IC50 relative to WT),FL huCD4 A21V; [3],+1.6
same,IC50,FL huCD4 A21V; [5],0.87 µM
same,inhibition of translocation by CADA,"truncated huCD4 D1D2 WT; 15 μM CADA vs DMSO, rabbit reticulocyte lysate, ovine microsomes",75%
same,effect of CADA on co-translational translocation,truncated huCD4 D1D2 WT; increasing doses of CADA,dose-dependently prevented by CADA
same,enhanced CADA sensitivity relative to WT,FL huCD4 L12A,8 fold
same,Cellular huCD4 FC (fold change of mean IC50 relative to WT),FL huCD4 L12A; [3],−7.7
same,IC50,FL huCD4 L12A; [5],0.07 µM
same,Cellular huCD4 FC (fold change of mean IC50 relative to WT),FL huCD4 Q15A; [3],>+93
same,IC50,FL huCD4 Q15A; [5],> 50 µM
same,inhibitory effect of CADA on protein translocation compared to WT,[1]; 15 μM CADA,significantly reduced
same,impact of CADA on co-translational translocation,[1]; increasing doses of CADA,significantly reduced
same,Secreted YFP FC (fold change of mean IC50 relative to WT),huCD4_1–32-YFP Q24A; [3],+3.3
same,IC50,huCD4_1–32-YFP Q24A; [4],4.22 µM
same,Cellular huCD4 FC (fold change of mean IC50 relative to WT),FL huCD4 V29A; [3],+1.2
same,IC50,FL huCD4 V29A; [5],0.63 µM
same,Cellular huCD4 FC (fold change of mean IC50 relative to WT),FL huCD4 G4A; [3],−1.5
same,IC50,FL huCD4 G4A; [5],0.35 µM
same,Cellular huCD4 FC (fold change of mean IC50 relative to WT),FL huCD4 L14A; [3],−1.2
same,IC50,FL huCD4 L14A; [5],0.46 µM
same,susceptibility of sortilin to CADA,sortilin,lower susceptibility to the compound as compared to huCD4
same,Cellular huCD4 FC (fold change of mean IC50 relative to WT),FL huCD4 G25A; [3],+1.1
same,IC50,FL huCD4 G25A; [5],0.61 µM
same,sensitivity to CADA,FL huCD4 R8E,reduced sensitivity to CADA
same,inhibitory effect of CADA on protein translocation compared to WT,[2]; 15 μM CADA,significantly reduced
same,effect of CADA on co-translational translocation,[2]; increasing doses of CADA,"still responded to CADA, although to a lesser extent as compared to WT huCD4"
same,sensitivity to CADA,FL huCD4 P20L,completely resistant to CADA
same,sensitivity to CADA,FL huCD4 V13L;A17L,nearly full resistance to CADA
same,Cellular huCD4 FC (fold change of mean IC50 relative to WT),FL huCD4 V13A; [3],−3.9
same,IC50,FL huCD4 V13A; [5],0.14 µM
same,Cellular huCD4 FC (fold change of mean IC50 relative to WT),FL huCD4 P6A; [3],+1.8
same,IC50,FL huCD4 P6A; [5],0.96 µM
same,Secreted YFP FC (fold change of mean IC50 relative to WT),huCD4_1–32-YFP L18A; [3],−1.9
same,IC50,huCD4_1–32-YFP L18A; [4],0.67 µM
same,sensitivity of bovine pre-prolactin to CADA,bovine pre-prolactin,completely resistant to CADA
same,sensitivity to CADA,FL huCD4 L10A;L18A,further enhanced the effect
same,Cellular huCD4 FC (fold change of mean IC50 relative to WT),FL huCD4 L16A; [3],−4.9
same,IC50,FL huCD4 L16A; [5],0.11 µM
same,Secreted YFP FC (fold change of mean IC50 relative to WT),huCD4_1–32-YFP L10A; [3],−2.1
same,IC50,huCD4_1–32-YFP L10A; [4],0.6 µM
